The record followed here is ChEMBL document CHEMBL1130424, “Stabilized analogs of thymopentin. 1. 4,5-Ketomethylene pseudopeptides” (J Med Chem, 1997).

The nature of data set [1]: Half life by HPLC methods that permitted quantitative resolution of the decrease of TP-5 and the appearance of degradation products by absorbance, human heparinized serum; Not degraded. Type of data set: ADME.
For data set [2], the system named is CCRF-CEM. Briefly: Efficacy was measured as the percentage binding to CEM cells. Type of data set: functional, Homo sapiens. The method, boiled down: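 CEM T-cells, subcultured in RPMI-1640 with 20% serum and stored frozen, were set at 5×10^6 cells/0.1 mL binding buffer (RPMI-1640 with bacitracin). Unlabeled competitor was added at 10^-6–10^-3 M, then [3H]thymopentin (37 Ci/mmol, 548 000 cpm). Incubation was 25 °C for 30 min, followed by two ice-cold washes and scintillation counting. Values are means of replicates at 10^-4 and 10^-3 M.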

Data set [3] in a line: Half life by HPLC methods that permitted quantitative resolution of the decrease of TP-5 and the appearance of degradation products by absorbance, heparinized mouse serum; Not degraded. Type of data set: ADME. The method, boiled down:
(§1)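 Mouse serum was prepared from whole blood with heparin sodium or EDTA as anticoagulant. Compounds were incubated for variable times, and incubation was ended by TFA to 10% (v/v) final, then 1 h at 0 °C and protein removal by centrifugation. Half-life came from HPLC absorbance following disappearance of parent and appearance of degradation products.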

The test system of data set [4] is CCRF-CEM. Briefly: Binding was measured using [3H]thymopentin was compared to the CEM cell binding assay. The data set is classed as functional, Homo sapiens. On the set-up: unit not given here.
The nature of data set [5]: Half life by HPLC methods that permitted quantitative resolution of the decrease of TP-5 and the appearance of degradation products by absorbance in heparinized mouse serum; Not degraded. The data set is classed as ADME. The method, boiled down: as §1
A short description of data set [6]: Half life by HPLC methods that permitted quantitative resolution of the decrease of TP-5 and the appearance of degradation products by absorbance in human heparinized serum; Not degraded. The data set is classed as ADME.
Data set [7] is described as follows: Half life by HPLC methods that permitted quantitative resolution of the decrease of TP-5 and the appearance of degradation products by absorbance in EDTA-treated mouse serum. Type of data set: ADME, organism-based. The gist of the method:
as §1

Data set [8] in a line: Half life by HPLC methods that permitted quantitative resolution of the decrease of TP-5 and the appearance of degradation products by absorbance in human heparinized serum. The data set is classed as ADME.
Data set [9] in a line: Half life by HPLC methods that permitted quantitative resolution of the decrease of TP-5 and the appearance of degradation products by absorbance in heparinized mouse serum. The data set is classed as functional, cell-free. The gist of the method: as §1
The nature of data set [10]: Half life by HPLC methods that permitted quantitative resolution of the decrease of TP-5 and the appearance of degradation products by absorbance in heparinized mouse serum. The data set is classed as ADME. The method, boiled down:
as §1

Data set [11] is described as follows: Half life by HPLC methods that permitted quantitative resolution of the decrease of TP-5 and the appearance of degradation products by absorbance, human heparinized serum. Type of data set: ADME, cell-free.
Data set [12] is described as follows: Half life by HPLC methods that permitted quantitative resolution of the decrease of TP-5 and the appearance of degradation products by absorbance, heparinized mouse serum. Type of data set: ADME. The gist of the method: as §1

As usually defined, the half-life is how long it takes for the measured level to halve.

With `CCCC[C@@H](C(=O)N[C@@H](CC(=O)O)C(=O)N[C@H](C(=O)C[C@H](C(=O)O)C(C)C)C(C)C)N(C)C(=O)[C@@H](N)CCCN=C(N)N`, the T1/2 result in data set [1] and in data set [3] was “Not degraded” throughout. For the same molecule, the Efficacy in [2] is recorded as 37. Moreover, the Binding in [4] came out at 2356.
In the case of `CC(C)C[C@H](NC(=O)[C@@H](N)CCCN=C(N)N)C(=O)N[C@@H](CC(=O)O)C(=O)N[C@H](C(=O)C[C@H](Cc1ccccc1)C(=O)O)C(C)C`, the Efficacy in data set [2] was found to be 65. Also, the Binding in data set [4] is given as 1851.
The molecule `CC(C)[C@H](NC(=O)[C@H](CC(=O)O)NC(=O)[C@H](C)NC(=O)[C@@H](N)CCCN=C(N)N)C(=O)C[C@H](Cc1ccccc1)C(=O)O` displayed an Efficacy in data set [2] of 67. In addition, the Binding in data set [4] turned out to be 1780.
`CCCC[C@@H](C(=O)N[C@@H](CC(=O)O)C(=O)N[C@H](C(=O)C[C@H](Cc1ccccc1)C(=O)O)C(C)C)N(C)C(=O)[C@@H](N)CCCN=C(N)N`: the T1/2 entry in [5] and in data set [6] was “Not degraded” each time. Moreover, the Efficacy in data set [2] is given as 37. In data set [4], this molecule gave a Binding of 2356.
`CCCC[C@H](NC(=O)[C@@H](N)CCCN=C(N)N)C(=O)N[C@@H](CC(=O)O)C(=O)N[C@@H](C(C)C)C1CC(Cc2ccccc2)C(=O)O1` (stereo partly specified) had an Efficacy in data set [2] of 16. For the same molecule, the Binding in data set [4] was found to be 2771.
`CCCC[C@H](NC(=O)[C@@H](N)CCCN=C(N)N)C(=O)N[C@@H](CC(=O)O)C(=O)N[C@@H](C(C)C)C(O)C[C@H](Cc1ccccc1)C(=O)O` (stereo partly specified): in [2], the Efficacy is given as 35. The same molecule came in with a Binding in data set [4] of 2400.
In the case of `CC(C)[C@H](NC(=O)[C@H](CC(=O)O)NC(=O)[C@H](CCCCN)NC(=O)[C@@H](N)CCCN=C(N)N)C(=O)C[C@H](Cc1ccccc1)C(=O)O` (stereo in doubt; 1a -A) [listing 1 of 2 here], the half-life in data set [7] amounted to 4.9 min; in data set [8] it was 2 min. Moreover, the Efficacy in data set [2] was found to be 70. Also, the Binding in data set [4] was 1735.
Molecule `CC(C)[C@H](NC(=O)[C@H](CC(=O)O)NC(=O)[C@H](CCCCN)NC(=O)[C@@H](N)CCCN=C(N)N)C(=O)C[C@H](Cc1ccccc1)C(=O)O` (stereo in doubt; 1a -A) [listing 2 of 2 here] returned a T1/2 in data set [9] of 2 min.
As to `CC(C)[C@H](NC(=O)[C@H](CC(=O)O)NC(=O)[C@H](CCCCN)NC(=O)[C@@H](N)CCCN=C(N)N)C(=O)C[C@H](Cc1ccccc1)C(=O)O` (stereo in doubt; 1a-B), in [2], the Efficacy is on record as 73. The molecule also yielded a Binding in data set [4] of 1673.
With `CC(C)[C@H](NC(=O)[C@H](CC(=O)O)NC(=O)[C@@H]1CCCN1C(=O)[C@@H](N)CCCN=C(N)N)C(=O)C[C@H](Cc1ccccc1)C(=O)O` (stereo in doubt; 1b-A), the half-life in data set [10] was found to be 4.5 min; in [7], 17 min; in [8], 6 min. Also, the Efficacy in [2] turned out to be 64. The molecule further came in with a Binding in data set [4] of 1843.
In data set [2], `CC(C)[C@H](NC(=O)[C@H](CC(=O)O)NC(=O)[C@@H]1CCCN1C(=O)[C@@H](N)CCCN=C(N)N)C(=O)C[C@H](Cc1ccccc1)C(=O)O` (stereo in doubt; 1b-B) yielded an Efficacy of 56. Further, in data set [4], the Binding is 2000.
Take `CCCC[C@H](NC(=O)[C@@H](N)CCCN=C(N)N)C(=O)N[C@@H](CC(=O)O)C(=O)N[C@H](C(=O)C[C@H](Cc1ccccc1)C(=O)O)C(C)C` (stereo in doubt; 1c-A): the half-life in [10] was found to be 5.5 min; in data set [7], 21.1 min; in data set [8], 1.9 min. For the same molecule, the Efficacy in data set [2] was 95. Also, the Binding in [4] amounted to 1254.
As for `CCCC[C@H](NC(=O)[C@@H](N)CCCN=C(N)N)C(=O)N[C@@H](CC(=O)O)C(=O)N[C@H](C(=O)C[C@H](Cc1ccccc1)C(=O)O)C(C)C` (stereo in doubt; 1c-B), in data set [2], the Efficacy was 84. The Binding in data set [4] came out at 1453.
The matching figures for `CC(C)[C@H](NC(=O)[C@H](CC(=O)O)NC(=O)[C@H](CCCCN)NC(=O)[C@@H](N)CCCN=C(N)N)C(=O)C[C@H](Cc1ccccc1)C(=O)O` (stereo in doubt; 1f-A): 54 and 2044.
In turn, `CCCC[C@H](NC(=O)[C@@H](N)CCCN=C(N)N)C(=O)N[C@@H](CC(=O)O)C(=O)N[C@@H](C)C(=O)C[C@H](Cc1ccccc1)C(=O)O` (stereo in doubt; 1g-A) had a half-life in data set [7] of 20 min. In data set [2], this molecule registered an Efficacy of 73. Also, the Binding in data set [4] was determined as 1677.
For the molecule `CCCC[C@H](NC(=O)[C@@H](N)CCCN=C(N)N)C(=O)N[C@@H](CC(=O)O)C(=O)N[C@@H](C)C(=O)C[C@H](Cc1ccccc1)C(=O)O` (stereo in doubt; 1g-B), the Efficacy in [2] is 71. In addition, the Binding in data set [4] was 1715.
The molecule `CCCC[C@H](NC(=O)[C@@H](N)CCCN=C(N)N)C(=O)N[C@@H](CC(=O)O)C(=O)N[C@H](C(=O)C[C@H](C(=O)O)C(C)C)C(C)C` (stereo in doubt; 1h-A) gave a half-life in data set [11] of 2.4 min. The molecule further had a T1/2 in data set [12] of 1.2 min. In addition, the Efficacy in data set [2] is 77. The molecule further had a Binding in data set [4] of 1600.
Molecule `CCCC[C@H](NC(=O)[C@@H](N)CCCN=C(N)N)C(=O)N[C@@H](CC(=O)O)C(=O)N[C@H](C(=O)C[C@H](C(=O)O)C(C)C)C(C)C` (stereo in doubt; 1h-B) gave a T1/2 in [12] of 2.6 min. Further, the Efficacy in data set [2] was found to be 71. The molecule also had a Binding in data set [4] of 1713.
